Assay results as given in ChEMBL document CHEMBL1149157, “Synthesis and structure-activity relationship of novel antitumoral platinum xanthate complexes” (J Med Chem, 2004).

Tests used:
Assay type in all cases: functional, cell-based, Homo sapiens
Calu-6 [1] = assay: Cytotoxic activity was determined in vitro in Calu-6 cell line culture at pH 6.8
Summary of the method: (§1)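 Seeded at 2×10^6 cells/plate. Next day, switched to pH 6.8 medium (1.3 g NaHCO3/L, serum acidified with 1 N HCl) and equilibrated in 5% CO2. Exposed for 2 h at 37°C in quadruplicate to 50–0.8 µg/mL (1:2 series; acetone ≤5%), then given drug-free pH 7.4 medium until controls were confluent. Read by formaldehyde fixation and crystal violet at 550 nm. IC50 from dose–response curves, mean of four assays ± SD.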

SK-MEL-25 [2] = assay: Cytotoxic activity was determined in vitro in SK-MEL-25 cell line culture at pH 6.8; summary of the method: as §1
LXF-289 cell line [3] = assay: Cytotoxic activity was determined in vitro in LXF-289 cell line culture at pH 6.8; summary of the method: as §1
SK-OV-3 [4] = assay: Cytotoxic activity was determined in vitro in SK-OV-3 cell line culture at pH 6.8
Summary of the method: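 SK-OV-3 seeded at 1×10^6 cells/plate. Next day, placed in pH 6.8 medium (1.3 g NaHCO3/L, HCl-treated serum, 5% CO2). Given 2 h at 37°C, in quadruplicate, of 50–0.8 µg/mL (1:2; acetone ≤5%), then drug-free pH 7.4 medium until controls were confluent. Formaldehyde-fixed and crystal violet-stained, A550. IC50 from dose–response curves, mean of four assays ± SD.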

LXF-289 cell line [5] = assay: Cytotoxic activity was determined in vitro in LXF-289 cell line culture at pH 7.4
Summary of the method: (§2)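 Plated at 2×10^6 cells/plate. After one day, medium was replaced with pH 7.4 medium (2.2 g NaHCO3/L) and equilibrated under 5% CO2. Cells got 2 h at 37°C, in quadruplicate, of a 1:2 series 50–0.8 µg/mL (acetone ≤5%), then drug-free pH 7.4 medium for 24–96 h until controls were confluent. Fixed with 3% formaldehyde, stained with 1% crystal violet, A550. IC50 from dose–response curves; mean of four assays ± SD.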

MCF7 [6] = assay: Cytotoxic activity was determined in vitro in MCF-7 cell line culture at pH 7.4
Summary of the method: (§3)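 Using pH 7.4 medium (2.2 g NaHCO3/L) on cells plated a day earlier at 2×10^6/plate, with equilibration in 5% CO2. Compounds were applied for 2 h at 37°C in quadruplicate at 50–0.8 µg/mL (1:2; acetone ≤5%), followed by drug-free pH 7.4 medium until controls were confluent. Fixed and stained with crystal violet, dye eluted with ethanol/1% acetic acid, read at 550 nm. IC50 from curves, mean of four ± SD.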

SK-MEL-25 [7] = assay: Cytotoxic activity was determined in vitro in SK-MEL-25 cell line culture at pH 7.4; summary of the method: as §2
SK-OV-3 [8] = assay: Cytotoxic activity was determined in vitro in SK-OV-3 cell line culture at pH 7.4
Summary of the method: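 With 1×10^6 cells/plate seeded, medium was changed the next day to pH 7.4 (2.2 g NaHCO3/L) under 5% CO2. Cells were exposed 2 h at 37°C in quadruplicate to a 1:2 series of 50–0.8 µg/mL (acetone ≤5%), then given drug-free pH 7.4 medium until controls were confluent. Crystal violet read at 550 nm after formaldehyde fixation. IC50 from curves; mean of four assays ± SD.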

Calu-6 [9] = assay: Cytotoxic activity was determined in vitro in Calu-6 cell line culture at pH 7.4; summary of the method: as §2
MCF7 [10] = assay: Cytotoxic activity was determined in vitro in MCF-7 cell line culture at pH 6.8
Summary of the method: (§4)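 Cells at 2×10^6/plate were moved the next day into pH 6.8 medium (1.3 g NaHCO3/L; serum given 1 N HCl; 30 min 5% CO2). Treated 2 h at 37°C, quadruplicate, 50–0.8 µg/mL in 1:2 steps (acetone ≤5%), then grown in drug-free pH 7.4 medium to control confluence. Crystal violet stain eluted with ethanol/1% acetic acid before A550. IC50 from curves, mean of four assays ± SD.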

KB [11] = assay: Cytotoxic activity was determined in vitro in KB cell line culture at pH 6.8; summary of the method: as §4
KB [12] = assay: Cytotoxic activity was determined in vitro in KB cell line culture at pH 7.4; summary of the method: as §3

Substance	IC50 (Calu-6 [1]) [µM]	IC50 (SK-MEL-25 [2]) [µM]	IC50 (LXF-289 cell line [3]) [µM]	IC50 (SK-OV-3 [4]) [µM]	IC50 (LXF-289 cell line [5]) [µM]	IC50 (MCF7 [6]) [µM]	IC50 (SK-MEL-25 [7]) [µM]	IC50 (SK-OV-3 [8]) [µM]	IC50 (Calu-6 [9]) [µM]	IC50 (MCF7 [10]) [µM]	IC50 (KB [11]) [µM]	IC50 (KB [12]) [µM]
2,6-bis[(3,3-dimethylbutan-2-yl)oxy]-1,3,5,7-tetrathia-4-platinaspiro[3.3]heptane	9	10	15	18	18	9	11	34	9	7	5	7
2,6-bis(hexyloxy)-1,3,5,7-tetrathia-4-platinaspiro[3.3]heptane	23	37	> 91	102	> 91	47	70	130	37	44	64	> 91
2,6-bis(octyloxy)-1,3,5,7-tetrathia-4-platinaspiro[3.3]heptane	23	56	30	> 83	83	31	> 83	> 83	56	31	> 83	> 83
2,6-dibutoxy-1,3,5,7-tetrathia-4-platinaspiro[3.3]heptane	7	10	24	33	39	25	22	90	19	7	16	32
CISPLATIN	16	78	113	64	83	160	90	90	25	108	55	52
2,6-bis(2-methylbutoxy)-1,3,5,7-tetrathia-4-platinaspiro[3.3]heptane	9	17	19	23	44	27	32	35	19	19	31	39
2,6-bis(cyclopentyloxy)-1,3,5,7-tetrathia-4-platinaspiro[3.3]heptane	3	5	37	17	38	10	9	26	5	5	14	24
2,6-dimethoxy-1,3,5,7-tetrathia-4-platinaspiro[3.3]heptane	11	14	39	26	102	19	80	47	21	7	20	49
2,6-bis(3-methylbutoxy)-1,3,5,7-tetrathia-4-platinaspiro[3.3]heptane	6	20	23	24	71	40	35	21	21	23	35	19
2,6-bis(2-methylpropoxy)-1,3,5,7-tetrathia-4-platinaspiro[3.3]heptane	9	15	19	32	37	23	21	61	10	27	30	47
2,6-bis(cyclopropylmethoxy)-1,3,5,7-tetrathia-4-platinaspiro[3.3]heptane	17	64	> 102	95	> 102	90	85	67	33	95	33	72
2,6-bis(propan-2-yloxy)-1,3,5,7-tetrathia-4-platinaspiro[3.3]heptane	6	6	10	14	30	7	12	33	10	3	6	10
2,6-bis({tricyclo[5.2.2.0^{2,6}]undecan-8-yloxy})-1,3,5,7-tetrathia-4-platinaspiro[3.3]heptane	8	> 38	> 38	> 38	> 38	> 38	> 38	> 38	18	32	> 77	> 77
2,6-bis(nonyloxy)-1,3,5,7-tetrathia-4-platinaspiro[3.3]heptane	> 76	> 76	38	> 76	53	30	> 76	> 76	> 76	24	> 76	> 76
2,6-diethoxy-1,3,5,7-tetrathia-4-platinaspiro[3.3]heptane	21	21	45	86	91	47	56	98	24	12	18	58
2,6-bis(2,2-dimethyl-3-phenylpropoxy)-1,3,5,7-tetrathia-4-platinaspiro[3.3]heptane	10	> 50	> 50	> 50	> 50	> 50	> 50	> 50	17	> 50	> 50	> 50
2,6-dipropoxy-1,3,5,7-tetrathia-4-platinaspiro[3.3]heptane	7	10	37	45	49	9	21	50	21	4	12	38
2,6-bis(cyclohexyloxy)-1,3,5,7-tetrathia-4-platinaspiro[3.3]heptane	3	3	6	9	12	9	8	12	8	5	6	9
2,6-bis(pentyloxy)-1,3,5,7-tetrathia-4-platinaspiro[3.3]heptane	9	19	38	31	62	34	32	66	15	10	16	25
